Laboratory results from ChEMBL document CHEMBL4831480, “Identification of First-in-Class Inhibitors of Kallikrein-Related Peptidase 6 That Promote Oligodendrocyte Differentiation” (J Med Chem, 2021).
Calls of active or inactive are those of the source. The rule behind the calls is not given here.

Key:
Kallikrein-6 [1] = target: T1, Kallikrein-6 (Homo sapiens, UniProt Q92876); test: Inhibition of KLK6 (unknown origin) assessed as release of AMC fluorescent product using Boc-QAR-AMC as substrate incubated for 30 mins by microplate reader; details: read-out: IC50
Kallikrein-6 [2] = target: T1, Kallikrein-6; test: Competitive inhibition of KLK6 (unknown origin) using Boc-QAR-AMC as substrate incubated for 30 mins by Dixon plot analysis
[3] = target: Kallikrein-4 (Homo sapiens) (UniProt Q9Y5K2); test: Inhibition of KLK4 (unknown origin) assessed as inhibition of release of AMC fluorescent product using H-VPR-AMC as substrate at 10 uM incubated for 30 mins by microplate reader relative to control
[4] = target: T2, Kallikrein-8 (Homo sapiens) (UniProt O60259); test: Inhibition of KLK8 (unknown origin) assessed as inhibition of release of AMC fluorescent product using H-VPR-AMC as substrate at 10 uM incubated for 30 mins by microplate reader relative to control
T2 sequence (whole entry): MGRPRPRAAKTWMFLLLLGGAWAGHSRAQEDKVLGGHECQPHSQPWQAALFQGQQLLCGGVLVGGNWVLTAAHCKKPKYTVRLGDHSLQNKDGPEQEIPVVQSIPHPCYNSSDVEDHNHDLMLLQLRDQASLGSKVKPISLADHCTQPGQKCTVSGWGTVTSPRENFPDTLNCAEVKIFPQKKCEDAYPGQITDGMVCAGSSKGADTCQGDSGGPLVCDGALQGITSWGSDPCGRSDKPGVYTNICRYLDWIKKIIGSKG

Caspase-2 (Homo sapiens) = target: T3, Caspase-2 (Homo sapiens) (UniProt P42575); test: Inhibition of Caspase-2 (unknown origin) assessed as inhibition of release of AMC fluorescent product using Ac-VDVAD-AMC as substrate at 10 uM incubated for 30 mins by microplate reader relative to control
T3 sequence (whole entry): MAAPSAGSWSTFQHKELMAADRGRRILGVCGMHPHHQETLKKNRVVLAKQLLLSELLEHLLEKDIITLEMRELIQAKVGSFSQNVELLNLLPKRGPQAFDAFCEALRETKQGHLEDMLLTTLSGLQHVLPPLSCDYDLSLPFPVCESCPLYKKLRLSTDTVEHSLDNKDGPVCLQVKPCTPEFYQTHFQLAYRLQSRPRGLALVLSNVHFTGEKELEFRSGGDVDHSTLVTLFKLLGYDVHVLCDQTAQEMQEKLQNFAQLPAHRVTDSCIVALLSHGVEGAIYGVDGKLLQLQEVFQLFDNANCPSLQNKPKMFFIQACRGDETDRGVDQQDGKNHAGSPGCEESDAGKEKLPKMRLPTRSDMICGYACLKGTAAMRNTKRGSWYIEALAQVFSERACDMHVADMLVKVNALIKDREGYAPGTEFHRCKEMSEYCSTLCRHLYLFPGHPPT
Outline: (§1)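 Each inhibitor at 10 μM was preincubated 15 min at 37 °C with the protease at an optimized concentration in its own buffer. Reaction started with AMC substrate: Ac-VDVAD-AMC 25 μM (caspase-2), Ac-DEVD-AMC 10 μM (caspase-3), Ac-VEID-AMC 100 μM (caspase-6), Z-LR-AMC 50 μM (cathepsin L), Z-GGR-AMC 100 μM (tPA). Read for 30 min at 37 °C; % inhibition from initial rates versus DMSO; 3 independent experiments.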

Caspase-6 (Homo sapiens) = target: T4, Caspase-6 (Homo sapiens) (UniProt P55212); test: Inhibition of Caspase-6 (unknown origin) assessed as inhibition of release of AMC fluorescent product using Ac-VEID-AMC as substrate at 10 uM incubated for 30 mins by microplate reader relative to control; outline: as §1
T4 sequence (whole entry): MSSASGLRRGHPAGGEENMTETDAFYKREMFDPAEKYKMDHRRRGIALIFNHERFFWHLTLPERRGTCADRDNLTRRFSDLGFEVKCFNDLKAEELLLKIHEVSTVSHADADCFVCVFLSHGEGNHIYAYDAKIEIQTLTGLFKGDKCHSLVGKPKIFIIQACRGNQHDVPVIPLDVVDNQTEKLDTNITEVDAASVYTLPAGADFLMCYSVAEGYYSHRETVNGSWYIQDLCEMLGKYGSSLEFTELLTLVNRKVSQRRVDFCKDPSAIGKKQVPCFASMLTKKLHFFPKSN

[5] = Cytotoxicity against Swiss mouse cortical cells assessed as cell viability at 50 uM incubated for 24 hrs by XTT assay; format: cell-based, Cortical neurone; details: mouse cortical cells (cortical neurones), read-out: Activity
CG-4 [6] = test: Induction of oligodendrocyte differentiation in Sprague-Dawley rat CG-4 cells assessed as matured oligodendrocyte by measuring increase in mCherry positive cells at 6 to 8 uM measured after 4 days by fluorescence imaging analysis; format: functional, cell-based; details: dose 6-8 µM, time 4.0 day
[7] = Toxicity in human blood assessed as effect on activated partial thromboplastin time; format: tissue-based
[8] = Toxicity in human blood assessed as effect on prothrombin ratio; format: tissue-based
[9] = Permeability in human Caco-2 cells assessed as compound recovery; format: ADME, cell-based; details: read-out: Activity
[10] = Metabolic stability in human liver microsomes assessed as half life; format: ADME, Microsome
[11] = target: Voltage-gated inwardly rectifying potassium channel KCNH2 (Homo sapiens, UniProt Q12809); test: Inhibition of human ERG
Microglia [12] = test: Anti-inflammatory activity in new born Wistar rat brain microglia assessed as reduction in LPS-induced TNFalpha expression measured after 24 hrs by ELISA
Microglia [13] = test: Anti-inflammatory activity in new born Wistar rat brain microglia assessed as reduction in LPS-induced IL-1beta expression measured after 24 hrs by ELISA
Prothrombin/thrombin = test: Inhibition of Thrombin (unknown origin) assessed as inhibition of release of AMC fluorescent product using […] as substrate at 10 uM incubated for 30 mins by microplate reader relative to control; details: Homo sapiens
Cortical neurone [14] = test: Cytotoxicity against Swiss mouse cortical cells assessed as cell viability at 25 uM incubated for 24 hrs by XTT assay; format: cell-based
CG-4 [15] = test: Induction of oligodendrocyte differentiation in Sprague-Dawley rat CG-4 cells assessed as matured oligodendrocyte by measuring increase in mCherry positive cells at 2 uM measured after 4 days by fluorescence imaging analysis; format: functional, cell-based; details: time 4.0 day
[16] = Cytotoxicity against Sprague-Dawley rat CG-4 cells assessed as cell death at 30 uM measured after 4 days by fluorescence imaging analysis; format: cell-based; details: cg-4, 96 h, time 4 day
Plasminogen = Plasminogen (Homo sapiens, UniProt P00747); test: Competitive inhibition of plasmin (unknown origin) using Boc-QAR-AMC as substrate incubated for 30 mins by Dixon plot analysis
Cortical neurone [17] = test: Cytotoxicity against Swiss mouse cortical cells assessed as cell viability at 10 uM incubated for 24 hrs by XTT assay; format: cell-based
Kallikrein-1 = Kallikrein-1 (Homo sapiens, UniProt P06870); test: Competitive inhibition of KLK1 (unknown origin) assessed as release of AMC fluorescent product using H-PFR-AMC as substrate incubated for 30 mins by microplate reader
Kallikrein-1, sequence (P06870 whole entry): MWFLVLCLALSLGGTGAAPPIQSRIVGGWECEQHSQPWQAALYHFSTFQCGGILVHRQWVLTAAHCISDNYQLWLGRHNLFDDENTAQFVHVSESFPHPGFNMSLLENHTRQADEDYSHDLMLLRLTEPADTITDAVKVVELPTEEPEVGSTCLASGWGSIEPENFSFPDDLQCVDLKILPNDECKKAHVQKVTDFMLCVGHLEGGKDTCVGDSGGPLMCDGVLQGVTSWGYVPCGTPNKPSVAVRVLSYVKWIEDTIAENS

Kallikrein-4 (Homo sapiens), sequence (Q9Y5K2 whole entry): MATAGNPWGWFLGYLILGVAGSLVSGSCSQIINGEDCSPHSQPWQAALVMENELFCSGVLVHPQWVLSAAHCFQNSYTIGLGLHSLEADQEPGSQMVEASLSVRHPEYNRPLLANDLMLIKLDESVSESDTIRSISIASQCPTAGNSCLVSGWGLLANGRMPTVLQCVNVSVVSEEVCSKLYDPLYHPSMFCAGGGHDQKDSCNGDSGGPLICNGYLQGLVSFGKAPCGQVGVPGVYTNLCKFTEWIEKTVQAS
Voltage-gated inwardly rectifying potassium channel KCNH2, sequence (Q12809 whole entry): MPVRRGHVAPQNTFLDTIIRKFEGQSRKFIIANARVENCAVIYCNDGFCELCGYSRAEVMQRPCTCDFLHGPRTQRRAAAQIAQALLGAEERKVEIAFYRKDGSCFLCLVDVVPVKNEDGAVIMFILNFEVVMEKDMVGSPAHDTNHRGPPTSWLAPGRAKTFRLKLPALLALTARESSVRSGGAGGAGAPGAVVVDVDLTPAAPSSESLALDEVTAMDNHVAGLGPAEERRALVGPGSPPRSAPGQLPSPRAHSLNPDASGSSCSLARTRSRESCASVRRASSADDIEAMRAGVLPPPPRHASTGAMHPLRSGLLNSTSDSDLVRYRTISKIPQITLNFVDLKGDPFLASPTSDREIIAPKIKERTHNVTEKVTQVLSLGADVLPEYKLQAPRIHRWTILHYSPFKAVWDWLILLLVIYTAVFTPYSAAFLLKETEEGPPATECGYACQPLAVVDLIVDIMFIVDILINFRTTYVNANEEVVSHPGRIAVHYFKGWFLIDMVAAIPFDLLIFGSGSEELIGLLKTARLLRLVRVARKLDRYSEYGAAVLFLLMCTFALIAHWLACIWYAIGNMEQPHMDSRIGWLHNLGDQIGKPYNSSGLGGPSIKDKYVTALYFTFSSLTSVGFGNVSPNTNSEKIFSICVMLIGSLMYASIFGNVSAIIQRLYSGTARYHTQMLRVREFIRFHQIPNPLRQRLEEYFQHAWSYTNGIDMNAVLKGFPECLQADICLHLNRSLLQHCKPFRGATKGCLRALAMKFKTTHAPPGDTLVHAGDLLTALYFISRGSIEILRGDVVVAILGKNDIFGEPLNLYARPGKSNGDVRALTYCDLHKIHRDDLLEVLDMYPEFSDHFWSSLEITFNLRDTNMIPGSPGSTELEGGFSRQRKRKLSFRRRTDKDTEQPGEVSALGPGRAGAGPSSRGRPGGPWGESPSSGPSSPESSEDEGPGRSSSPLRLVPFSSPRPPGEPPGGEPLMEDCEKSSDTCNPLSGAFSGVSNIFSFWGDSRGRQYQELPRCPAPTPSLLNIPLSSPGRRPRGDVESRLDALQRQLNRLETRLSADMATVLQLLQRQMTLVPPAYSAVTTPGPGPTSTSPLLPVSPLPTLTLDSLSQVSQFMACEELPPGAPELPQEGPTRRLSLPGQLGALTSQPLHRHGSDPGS
Plasminogen, sequence (P00747 97-580 limits assumed): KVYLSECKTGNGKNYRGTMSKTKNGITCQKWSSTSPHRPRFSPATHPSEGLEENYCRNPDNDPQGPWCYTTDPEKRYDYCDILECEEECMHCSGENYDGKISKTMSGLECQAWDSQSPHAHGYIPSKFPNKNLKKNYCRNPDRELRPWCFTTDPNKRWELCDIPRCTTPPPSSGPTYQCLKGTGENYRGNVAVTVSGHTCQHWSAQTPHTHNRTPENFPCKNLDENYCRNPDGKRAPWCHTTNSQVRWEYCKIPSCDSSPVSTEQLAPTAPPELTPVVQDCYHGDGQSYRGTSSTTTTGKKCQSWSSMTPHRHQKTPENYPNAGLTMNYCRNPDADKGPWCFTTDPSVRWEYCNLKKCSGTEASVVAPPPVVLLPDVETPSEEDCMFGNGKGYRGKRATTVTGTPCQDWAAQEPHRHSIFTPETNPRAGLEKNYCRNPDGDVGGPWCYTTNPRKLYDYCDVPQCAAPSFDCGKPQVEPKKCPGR
Plasminogen, sequence (P00747 581-810 limits assumed): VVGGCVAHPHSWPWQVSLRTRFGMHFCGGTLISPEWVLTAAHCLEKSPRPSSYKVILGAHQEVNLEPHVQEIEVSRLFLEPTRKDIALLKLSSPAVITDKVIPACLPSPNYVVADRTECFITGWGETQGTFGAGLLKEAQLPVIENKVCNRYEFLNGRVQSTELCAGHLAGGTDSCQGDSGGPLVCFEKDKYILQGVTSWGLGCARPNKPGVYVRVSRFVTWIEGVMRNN

SMILES	IC50 (Kallikrein-6 [1])	Ki (Kallikrein-6 [2])	inhibition [3]	inhibition [4]	inhibition (Caspase-2 (Homo sapiens))	inhibition (Caspase-6 (Homo sapiens))	inhibition (Prothrombin/thrombin)	also measured
Cl.NCc1ccc(NC(=O)c2ccc3ccccc3c2O)cc1	6900 nM	2400 nM	14%	22%	30%	56%	5%	Ki (Plasminogen): 1500 nM; Activity (Cortical neurone [17]): Toxic
Cl.NCc1ccc(NC(=O)c2cc3ccccc3cc2O)cc1	–	–	2%	61%	4%	40%	–	viability at 24 h, 50 µM [5]: 65%; Ki (Plasminogen): 1300 nM; Ki (Kallikrein-1): 2400 nM; Activity [7]: Non-Toxic; Activity [8]: Non-Toxic; recovery [9]: > 90%; half-life [10]: > 2 h; Activity [11]: Not Active; Activity (Microglia [12]): Active; Activity (Microglia [13]): Active
CC(C)c1ccc(C(=O)Nc2ccc(CN)cc2)c(O)c1	3630 nM	1500 nM	45%	58%	15%	12%	32%	–

The next lines start with results.

IC50 (Kallikrein-6 [1])	Ki (Kallikrein-6 [2])	inhibition [3]	inhibition [4]	inhibition (Caspase-2 (Homo sapiens))	inhibition (Caspase-6 (Homo sapiens))	inhibition (Prothrombin/thrombin)	SMILES	also measured
2370 nM	2000 nM	0%	34%	0%	5%	0%	Cc1ccc(C(=O)Nc2ccc(CN)cc2)c(O)c1.Cl	viability at 24 h, 50 µM [5]: 65%; Activity (CG-4 [6]): Active; Activity [7]: Non-Toxic; Activity [8]: Non-Toxic; recovery [9]: > 90%; half-life [10]: > 2 h; Activity [11]: Not Active; Activity (Microglia [12]): inactive; Activity (Microglia [13]): inactive
–	–	6%	53%	8%	31%	6%	Cc1ccc2ccc(C(=O)Nc3ccc(CN)cc3)c(O)c2c1	–
–	–	3%	45%	14%	70%	–	COc1ccc2c(O)c(C(=O)Nc3ccc(CN)cc3)ccc2c1	–
–	4300 nM	0%	16%	5%	13%	2%	CC(C)(C)c1ccc(O)c(C(=O)Nc2ccc(CN)cc2)c1.Cl	Activity (Cortical neurone [14]): Toxic; Activity (CG-4 [15]): Active; Activity [16]: Toxic
